Data on 25 compounds can be found in ChEMBL document CHEMBL1154934, “Identification of piperazine-bisamide GHSR antagonists for the treatment of obesity” (Bioorg Med Chem Lett, 2010).

The target of assay [1] is Kappa-type opioid receptor (Homo sapiens, UniProt P41145). Nature of the assay: Inhibition of kappa opioid receptor.
Another assay has as its target Mu-type opioid receptor (Homo sapiens, UniProt P35372). Put plainly: Inhibition of mu opioid receptor.
Assay [2] deals with Sodium-dependent dopamine transporter (Homo sapiens, UniProt Q01959). Nature of the assay: Inhibition of DAT.
Sequence of Sodium-dependent dopamine transporter (Q01959 whole entry): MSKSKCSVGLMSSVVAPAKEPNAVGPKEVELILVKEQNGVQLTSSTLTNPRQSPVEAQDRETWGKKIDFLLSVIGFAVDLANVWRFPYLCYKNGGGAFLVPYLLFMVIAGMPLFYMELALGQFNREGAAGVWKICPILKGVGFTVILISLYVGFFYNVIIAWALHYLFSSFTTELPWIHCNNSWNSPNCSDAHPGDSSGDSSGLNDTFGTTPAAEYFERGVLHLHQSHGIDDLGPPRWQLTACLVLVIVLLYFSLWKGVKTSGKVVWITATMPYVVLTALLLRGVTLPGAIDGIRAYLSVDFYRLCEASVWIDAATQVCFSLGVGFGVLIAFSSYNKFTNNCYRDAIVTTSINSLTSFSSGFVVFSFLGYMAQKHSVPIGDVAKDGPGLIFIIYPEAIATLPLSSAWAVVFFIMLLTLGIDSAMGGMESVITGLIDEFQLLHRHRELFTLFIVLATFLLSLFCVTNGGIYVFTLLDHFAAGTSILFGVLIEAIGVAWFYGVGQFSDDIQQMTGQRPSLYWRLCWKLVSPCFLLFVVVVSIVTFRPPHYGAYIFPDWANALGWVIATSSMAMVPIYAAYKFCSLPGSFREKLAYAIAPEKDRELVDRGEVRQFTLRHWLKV
A further assay addresses Histamine H2 receptor (Homo sapiens, UniProt P25021). Nature of the assay: Inhibition of histamine H2 receptor.
Assay [3] addresses T1, 5-hydroxytryptamine receptor 2C (Homo sapiens, UniProt P28335).
T1 sequence (P28335 whole entry): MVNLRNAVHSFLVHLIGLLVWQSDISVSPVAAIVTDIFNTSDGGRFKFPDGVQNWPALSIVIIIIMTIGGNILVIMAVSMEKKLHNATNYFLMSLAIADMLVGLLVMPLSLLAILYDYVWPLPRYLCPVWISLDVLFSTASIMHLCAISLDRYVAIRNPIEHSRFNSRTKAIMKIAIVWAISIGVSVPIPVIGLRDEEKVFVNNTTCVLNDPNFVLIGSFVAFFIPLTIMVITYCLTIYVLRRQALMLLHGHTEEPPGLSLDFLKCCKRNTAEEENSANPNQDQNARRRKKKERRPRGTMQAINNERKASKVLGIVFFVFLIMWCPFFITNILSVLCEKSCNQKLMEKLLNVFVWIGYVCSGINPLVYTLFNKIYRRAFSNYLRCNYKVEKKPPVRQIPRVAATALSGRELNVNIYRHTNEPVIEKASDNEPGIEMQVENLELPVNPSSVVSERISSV
Put plainly: Inhibition of 5HT2C (receptor).

For a further assay, the target named is D(2) dopamine receptor (Homo sapiens, UniProt P14416). Put plainly: Inhibition of dopamine D2 receptor.
Sequence of D(2) dopamine receptor (P14416 whole entry): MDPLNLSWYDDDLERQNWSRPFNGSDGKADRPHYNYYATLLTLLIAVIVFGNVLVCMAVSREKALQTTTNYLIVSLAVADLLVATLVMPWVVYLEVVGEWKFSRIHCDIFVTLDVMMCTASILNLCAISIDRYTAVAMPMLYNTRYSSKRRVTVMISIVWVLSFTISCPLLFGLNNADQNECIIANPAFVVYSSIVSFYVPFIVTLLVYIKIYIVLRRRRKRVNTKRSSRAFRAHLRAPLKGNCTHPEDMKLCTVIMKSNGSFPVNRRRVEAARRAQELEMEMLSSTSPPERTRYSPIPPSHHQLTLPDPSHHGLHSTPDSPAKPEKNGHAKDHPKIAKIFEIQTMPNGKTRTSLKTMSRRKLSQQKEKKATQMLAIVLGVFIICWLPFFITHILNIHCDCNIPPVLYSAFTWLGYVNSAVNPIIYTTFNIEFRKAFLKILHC
The target of assay [4] is 5-hydroxytryptamine receptor 2A (Homo sapiens, UniProt P28223). Nature of the assay: Inhibition of 5HT2A (receptor).
Sequence of 5-hydroxytryptamine receptor 2A (P28223 whole entry): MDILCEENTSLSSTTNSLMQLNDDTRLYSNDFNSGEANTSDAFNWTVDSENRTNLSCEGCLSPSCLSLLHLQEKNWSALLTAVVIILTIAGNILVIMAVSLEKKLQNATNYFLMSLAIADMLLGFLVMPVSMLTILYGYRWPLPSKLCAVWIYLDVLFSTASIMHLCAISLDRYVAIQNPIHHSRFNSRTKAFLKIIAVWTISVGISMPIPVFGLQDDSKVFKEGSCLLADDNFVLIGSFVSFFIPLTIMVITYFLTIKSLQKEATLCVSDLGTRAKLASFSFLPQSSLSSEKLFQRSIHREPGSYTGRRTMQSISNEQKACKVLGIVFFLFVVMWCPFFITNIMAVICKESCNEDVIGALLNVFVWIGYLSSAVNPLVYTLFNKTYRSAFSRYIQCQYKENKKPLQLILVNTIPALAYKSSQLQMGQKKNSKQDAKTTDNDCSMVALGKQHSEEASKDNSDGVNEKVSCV
Assay [5] concerns the target Sodium-dependent serotonin transporter (Homo sapiens, UniProt P31645). Put plainly: Inhibition of SERT.
Assay [6] has as its target Sodium-dependent noradrenaline transporter (Homo sapiens, UniProt P23975). Put plainly: Inhibition of NET.
In assay [7] the target is Growth hormone secretagogue receptor type 1 (Homo sapiens, UniProt Q92847). Nature of the assay: Antagonist activity at human GHSR expressed in CHOK1 cells assessed as inhibition of ghrelin-induced intracellular calcium flux by aequorin flash luminescence assay. In kind it is functional, cell-based, CHO-K1. Put shortly:
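Aequorin flash luminescence in CHO-K1 cells stably co-expressing human ghrelin receptor and aequorin. […] IC50 values are means of three determinations.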
In general terms: A change in cytosolic calcium serves as a functional read-out for many receptors and channels.

The target in a further assay is D(3) dopamine receptor (Homo sapiens, UniProt P35462). Nature of the assay: Inhibition of dopamine D3 receptor.
Sequence of D(3) dopamine receptor (P35462 whole entry): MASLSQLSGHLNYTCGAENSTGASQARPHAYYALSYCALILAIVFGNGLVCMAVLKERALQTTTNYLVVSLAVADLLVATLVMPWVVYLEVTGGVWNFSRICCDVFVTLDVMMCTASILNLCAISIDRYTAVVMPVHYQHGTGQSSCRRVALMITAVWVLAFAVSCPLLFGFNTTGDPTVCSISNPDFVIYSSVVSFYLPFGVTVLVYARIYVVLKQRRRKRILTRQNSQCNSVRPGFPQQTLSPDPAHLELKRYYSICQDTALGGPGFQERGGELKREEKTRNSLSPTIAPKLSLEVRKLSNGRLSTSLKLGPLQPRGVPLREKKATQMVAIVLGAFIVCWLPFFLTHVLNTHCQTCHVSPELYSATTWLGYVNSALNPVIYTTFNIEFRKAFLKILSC
The target of assay [8] is T2, Alpha-2A adrenergic receptor (Homo sapiens, UniProt P08913).
T2 sequence (P08913 whole entry): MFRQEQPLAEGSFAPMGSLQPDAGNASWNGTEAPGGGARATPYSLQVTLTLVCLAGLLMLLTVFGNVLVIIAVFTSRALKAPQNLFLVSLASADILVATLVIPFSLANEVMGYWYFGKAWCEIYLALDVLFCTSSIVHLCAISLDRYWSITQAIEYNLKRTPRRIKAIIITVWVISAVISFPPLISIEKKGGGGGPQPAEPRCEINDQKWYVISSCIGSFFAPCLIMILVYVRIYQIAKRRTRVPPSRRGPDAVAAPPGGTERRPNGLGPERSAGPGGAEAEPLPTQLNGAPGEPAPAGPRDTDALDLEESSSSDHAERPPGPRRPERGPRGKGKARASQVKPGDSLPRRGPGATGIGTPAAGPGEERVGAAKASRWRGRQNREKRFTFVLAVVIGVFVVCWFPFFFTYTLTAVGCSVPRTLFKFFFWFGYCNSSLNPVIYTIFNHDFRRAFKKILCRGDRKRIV
Nature of the assay: Inhibition of alpha2A adrenergic receptor.

Assay [9] deals with Muscarinic acetylcholine receptor M3 (Homo sapiens, UniProt P20309). Put plainly: Inhibition of muscarinic M3 receptor.
Sequence of Muscarinic acetylcholine receptor M3 (P20309 whole entry): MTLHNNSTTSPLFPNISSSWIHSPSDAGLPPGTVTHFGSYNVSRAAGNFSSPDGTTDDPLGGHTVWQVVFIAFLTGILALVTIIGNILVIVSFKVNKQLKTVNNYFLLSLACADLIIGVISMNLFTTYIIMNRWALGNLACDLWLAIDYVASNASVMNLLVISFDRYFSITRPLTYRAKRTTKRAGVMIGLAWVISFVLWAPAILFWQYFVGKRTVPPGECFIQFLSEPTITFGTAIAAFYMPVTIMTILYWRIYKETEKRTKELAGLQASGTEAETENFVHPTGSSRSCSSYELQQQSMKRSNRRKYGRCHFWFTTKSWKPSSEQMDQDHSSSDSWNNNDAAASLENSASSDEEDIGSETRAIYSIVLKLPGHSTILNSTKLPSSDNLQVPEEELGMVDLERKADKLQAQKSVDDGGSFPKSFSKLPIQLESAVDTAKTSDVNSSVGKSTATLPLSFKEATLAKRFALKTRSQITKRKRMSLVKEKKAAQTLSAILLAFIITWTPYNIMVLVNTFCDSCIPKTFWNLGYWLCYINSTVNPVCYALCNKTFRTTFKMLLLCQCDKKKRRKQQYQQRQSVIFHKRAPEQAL
For assay [10], the target named is Growth hormone secretagogue receptor type 1 (Rattus norvegicus) (UniProt O08725). Put plainly: Agonist activity at rat GHSR expressed in CHO cells assessed as increase in ghrelin-induced [3H]IP accumulation at 10 uM after 1 hr by scintillation counting relative to ghrelin. In kind it is functional, cell-based. Put shortly: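 CHO cells stably expressing human or rat GHSR labelled 12 h with 3H-inositol (1 µCi/mL in DMEM), then exposed to ghrelin or compound at 37 °C for 1.0 h. Lysis with 20 mM formic acid, 4 °C, 4 h. Extract taken onto SPA beads, 12 h in the dark, then radioactivity counted. IP accumulation expressed as % of maximal ghrelin response at 10, 1.0 and 0.1 µM.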
Sequence of Growth hormone secretagogue receptor type 1 (Rattus norvegicus) (O08725 whole entry): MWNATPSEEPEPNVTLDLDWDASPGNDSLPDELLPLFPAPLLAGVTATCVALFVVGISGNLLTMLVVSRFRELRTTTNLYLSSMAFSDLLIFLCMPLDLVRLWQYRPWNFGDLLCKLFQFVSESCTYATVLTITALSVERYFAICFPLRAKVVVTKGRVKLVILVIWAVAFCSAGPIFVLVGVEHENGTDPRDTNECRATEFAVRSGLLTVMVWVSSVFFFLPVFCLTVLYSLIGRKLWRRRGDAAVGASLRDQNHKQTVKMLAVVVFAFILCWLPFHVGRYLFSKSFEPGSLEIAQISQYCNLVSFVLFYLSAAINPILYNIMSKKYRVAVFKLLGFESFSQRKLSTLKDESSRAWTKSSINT

The structures appear in SMILES notation.

Sequence of Sodium-dependent serotonin transporter (P31645 whole entry): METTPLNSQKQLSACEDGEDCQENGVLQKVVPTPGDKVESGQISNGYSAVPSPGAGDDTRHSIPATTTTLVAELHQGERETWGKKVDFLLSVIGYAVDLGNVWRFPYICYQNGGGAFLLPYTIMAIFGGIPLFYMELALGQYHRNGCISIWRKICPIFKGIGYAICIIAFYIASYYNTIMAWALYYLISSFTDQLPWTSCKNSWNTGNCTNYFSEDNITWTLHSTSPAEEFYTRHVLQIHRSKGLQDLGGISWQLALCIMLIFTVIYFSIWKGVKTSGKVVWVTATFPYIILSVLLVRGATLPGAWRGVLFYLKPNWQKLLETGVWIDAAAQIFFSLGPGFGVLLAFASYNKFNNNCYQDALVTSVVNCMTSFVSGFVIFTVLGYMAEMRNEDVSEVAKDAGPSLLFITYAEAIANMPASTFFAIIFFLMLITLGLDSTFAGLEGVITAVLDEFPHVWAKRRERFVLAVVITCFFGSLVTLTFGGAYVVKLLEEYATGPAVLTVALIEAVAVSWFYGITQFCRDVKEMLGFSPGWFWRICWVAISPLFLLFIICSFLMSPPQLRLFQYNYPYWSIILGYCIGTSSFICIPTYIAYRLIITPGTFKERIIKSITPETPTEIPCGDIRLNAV
Sequence of Growth hormone secretagogue receptor type 1 (Q92847 whole entry): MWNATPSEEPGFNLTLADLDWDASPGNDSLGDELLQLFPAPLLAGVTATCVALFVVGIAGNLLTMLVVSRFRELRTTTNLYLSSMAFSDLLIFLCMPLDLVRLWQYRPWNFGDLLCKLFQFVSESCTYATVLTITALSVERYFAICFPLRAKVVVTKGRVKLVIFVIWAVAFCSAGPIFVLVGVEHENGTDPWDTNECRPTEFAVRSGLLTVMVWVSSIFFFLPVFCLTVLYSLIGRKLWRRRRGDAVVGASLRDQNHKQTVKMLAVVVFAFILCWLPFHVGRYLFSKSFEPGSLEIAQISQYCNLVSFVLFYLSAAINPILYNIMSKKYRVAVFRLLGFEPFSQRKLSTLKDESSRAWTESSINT
Sequence of Mu-type opioid receptor (P35372 whole entry): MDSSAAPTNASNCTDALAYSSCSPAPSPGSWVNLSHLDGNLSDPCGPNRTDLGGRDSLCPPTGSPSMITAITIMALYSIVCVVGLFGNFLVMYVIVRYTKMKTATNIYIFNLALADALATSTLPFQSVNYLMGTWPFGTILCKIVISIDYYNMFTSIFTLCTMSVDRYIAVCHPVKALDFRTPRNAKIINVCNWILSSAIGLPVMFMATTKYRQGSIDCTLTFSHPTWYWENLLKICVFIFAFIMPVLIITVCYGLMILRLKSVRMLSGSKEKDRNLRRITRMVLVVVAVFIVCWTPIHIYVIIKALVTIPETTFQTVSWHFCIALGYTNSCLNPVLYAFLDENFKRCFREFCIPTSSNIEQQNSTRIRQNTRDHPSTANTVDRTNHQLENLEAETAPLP
Sequence of Histamine H2 receptor (P25021 whole entry): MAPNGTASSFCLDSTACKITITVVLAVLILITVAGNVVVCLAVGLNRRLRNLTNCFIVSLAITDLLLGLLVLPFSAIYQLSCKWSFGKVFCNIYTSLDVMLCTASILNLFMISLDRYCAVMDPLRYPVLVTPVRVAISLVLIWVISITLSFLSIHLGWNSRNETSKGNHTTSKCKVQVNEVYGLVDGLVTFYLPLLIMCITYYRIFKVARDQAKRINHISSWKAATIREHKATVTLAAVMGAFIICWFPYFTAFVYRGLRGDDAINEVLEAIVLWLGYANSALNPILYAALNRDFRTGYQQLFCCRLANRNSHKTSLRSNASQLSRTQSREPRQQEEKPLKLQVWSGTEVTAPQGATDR

As for `C[C@H]1CN(C(=O)c2ccc(-c3ccc(F)cc3)cc2)CCN1C(=O)c1ccc2cc[nH]c2c1`, the inhibition constant Ki (in assay [1]; at Mu-type opioid receptor; in assay [2]; on Histamine H2 receptor; in [3]; on D(2) dopamine receptor) was > 10 µM throughout. Besides, the Ki (in assay [4]; in assay [5]; in assay [6]; on D(3) dopamine receptor; in assay [8]; in [9]) was > 10 µM in each case. Moreover, the IC50 (as a rule, the midpoint of a concentration-inhibition curve) in [7] worked out at 0.064 µM.

On to `COc1cccc(-c2ccc(C(=O)N3CCN(C(=O)c4ccc5cc[nH]c5c4)[C@H](C)C3)cc2)c1`, for which the inhibitory constant (Ki) (in assay [1]; on Mu-type opioid receptor; in [2]; at Histamine H2 receptor; in assay [3]; at D(2) dopamine receptor) was > 10 µM throughout. For the same compound, the inhibitory constant (Ki) (in assay [4]; in [5]; in assay [6]; on D(3) dopamine receptor; in assay [8]; in [9]) was > 10 µM in each case. Also, the IC50 in assay [7] came to 0.64 µM.

On to `C[C@H]1CN(C(=O)c2ccc(-c3cncs3)cc2)CCN1C(=O)c1ccc2cc[nH]c2c1`, for which, in assay [10], the Activity was 5%. In assay [7], the IC50 amounted to 0.065 µM.

As to `Cc1noc(C)c1-c1ccc(C(=O)N2CCN(C(=O)c3ccc4cc[nH]c4c3)[C@@H](C)C2)cc1`, in [10], the Activity was determined as 5%. In addition, the concentration for half-maximal inhibition (IC50) in [7] came out at 0.245 µM.

In the case of `COc1cccc(-c2ccc(C(=O)N3CCN(C(=O)c4ccc5cc[nH]c5c4)C[C@H]3C)cc2)c1`, in [7], the half-maximal inhibitory concentration (IC50) came to 0.068 µM.

`C[C@H]1CN(C(=O)c2ccc(-c3cccc(F)c3)cc2)CCN1C(=O)c1ccc2cc[nH]c2c1`: the Ki (in [1]; on Mu-type opioid receptor; in assay [2]; at Histamine H2 receptor; in assay [3]; on D(2) dopamine receptor) was > 10 µM each time. The inhibition constant (Ki) (in [4]; in assay [5]; in assay [6]; on D(3) dopamine receptor; in assay [8]; in assay [9]) was > 10 µM each time. For the same compound, the half-maximal inhibitory concentration (IC50) in [7] came out at 0.147 µM.

`C[C@H]1CN(C(=O)c2ccc(-c3cccnc3)cc2)CCN1C(=O)c1ccc2cc[nH]c2c1`: in [10], the Activity stood at 21%. In addition, the IC50 in [7] stood at 0.143 µM.

On to `Cc1ccccc1-c1ccc(C(=O)N2CCN(C(=O)c3ccc4cc[nH]c4c3)[C@@H](C)C2)cc1F`, for which, in assay [10], the Activity came out at 16%. For the same compound, in assay [7], the IC50 was determined as 0.009 µM.

With `COc1cccc(-c2ccc(C(=O)N3CCN(C(=O)c4ccc5cc[nH]c5c4)C[C@@H]3C)cc2)c1`, in [7], the IC50 worked out at 0.28 µM.

Regarding `C[C@H]1CN(C(=O)c2ccc(-c3ccc(OC(F)(F)F)cc3)cc2)CCN1C(=O)c1ccc2cc[nH]c2c1`, the inhibition constant (Ki) (in assay [1]; on Mu-type opioid receptor; in [2]; at Histamine H2 receptor; in assay [3]; on D(2) dopamine receptor) was > 10 µM throughout. The inhibition constant Ki (in [4]; in assay [5]; in assay [6]; at D(3) dopamine receptor; in assay [8]; in assay [9]) was > 10 µM in each case. Besides, the 50% inhibitory concentration (IC50) in assay [7] is 0.136 µM.

`C[C@H]1CN(C(=O)c2ccc(-c3cccc(C(F)(F)F)c3)cc2)CCN1C(=O)c1ccc2cc[nH]c2c1`: the inhibitory constant (Ki) (in assay [1]; at Mu-type opioid receptor; in [2]; at Histamine H2 receptor; in assay [3]; at D(2) dopamine receptor) was > 10 µM each time. Further, the inhibition constant (Ki) (in assay [4]; in [5]; in assay [6]; on D(3) dopamine receptor; in assay [8]; in [9]) was > 10 µM in each case. Also, the half-maximal inhibitory concentration (IC50) in assay [7] worked out at 0.077 µM.

Consider `C[C@H]1CN(C(=O)c2csc(-c3ccccc3F)n2)CCN1C(=O)c1ccc2cc[nH]c2c1`, for which the Activity in assay [10] was determined as 14%. Moreover, the IC50 in assay [7] was 0.0337 µM.

As for `C[C@H]1CN(C(=O)c2ccc(-c3cn[nH]c3)cc2)CCN1C(=O)c1ccc2cc[nH]c2c1`, the Activity in assay [10] was 17%. The IC50 in [7] was 0.123 µM.

As to `C[C@H]1CN(C(=O)c2ccc(-c3cccc(OC(F)(F)F)c3)cc2)CCN1C(=O)c1ccc2cc[nH]c2c1`, the Ki (in assay [1]; at Mu-type opioid receptor; in assay [2]; on Histamine H2 receptor; in [3]; on D(2) dopamine receptor) was > 10 µM each time. The inhibition constant (Ki) (in assay [4]; in assay [5]; in [6]; on D(3) dopamine receptor; in assay [8]; in assay [9]) was > 10 µM in each case. The IC50 in [7] was determined as 0.0465 µM.

Take `COc1cccc(-c2ccc(C(=O)N3CCN(C(=O)c4ccc5cc[nH]c5c4)CC3)cc2)c1`: the IC50 in assay [7] was 0.025 µM.

Turning to `C[C@H]1CN(C(=O)c2ccc(-c3ccccc3)nc2)CCN1C(=O)c1ccc2cc[nH]c2c1`, the Activity in assay [10] was determined as 19%. In [7], the half-inhibitory concentration (IC50) came out at 0.02 µM.

With `Cc1cc(-c2ccccc2)ccc1C(=O)N1CCN(C(=O)c2ccc3cc[nH]c3c2)[C@@H](C)C1`, in [10], the Activity was 36%. Further, in assay [7], the IC50 came to 0.0143 µM.

For `C[C@H]1CN(C(=O)c2ccc(N3CCOCC3)cc2)CCN1C(=O)c1ccc2cc[nH]c2c1`, the IC50 in [7] was determined as 0.339 µM.

Regarding `COc1ccccc1-c1ccc(C(=O)N2CCN(C(=O)c3ccc4cc[nH]c4c3)[C@@H](C)C2)cc1`, the Ki (in assay [1]; at Mu-type opioid receptor; in assay [2]; at Histamine H2 receptor; in [3]; on D(2) dopamine receptor) was > 10 µM throughout. The inhibition constant Ki (in assay [4]; in assay [5]; in assay [6]; at D(3) dopamine receptor; in [8]; in assay [9]) was > 10 µM each time. Also, the half-maximal inhibitory concentration (IC50) in [7] was found to be 0.026 µM.

As for `O=C(c1ccc(-c2ccccc2)cc1)N1CCCN(C(=O)c2ccc3cc[nH]c3c2)CC1`, in assay [7], the IC50 turned out to be 6.5 µM.

In the case of `C[C@H]1CN(C(=O)c2ccc(-c3ccccn3)cc2)CCN1C(=O)c1ccc2cc[nH]c2c1`, in [10], the Activity came out at 12%. For the same compound, the IC50 in [7] was found to be 0.0422 µM.

For the compound `C[C@H]1CN(C(=O)c2ccc(-c3ccncc3)cc2)CCN1C(=O)c1ccc2cc[nH]c2c1`, the Activity in assay [10] was -2%. Also, in assay [7], the IC50 was found to be 0.0127 µM.

For the compound `C[C@H]1CN(C(=O)c2ccc(-c3ccccc3)cc2F)CCN1C(=O)c1ccc2cc[nH]c2c1`, in assay [10], the Activity is 43%. In addition, the 50% inhibitory concentration (IC50) in [7] amounted to 0.0177 µM.

As for `C[C@H]1CN(C(=O)c2ccc(-c3ccccc3Cl)cn2)CCN1C(=O)c1ccc2cc[nH]c2c1`, in assay [10], the Activity was found to be 18%. For the same compound, the IC50 in assay [7] stood at 0.0372 µM.

As for `C[C@H]1CN(C(=O)c2ccc(-c3ccccc3Cl)nc2)CCN1C(=O)c1ccc2cc[nH]c2c1`, the Activity in [10] amounted to 14%. Besides, the IC50 in [7] came out at 0.013 µM.
